Data reported in ChEMBL document CHEMBL1152413, “Glucose-based spiro-heterocycles as potent inhibitors of glycogen phosphorylase” (Bioorg Med Chem, 2009).
Blank lines part the entries; values can stand above or below the compound they belong to. The source made the active and inactive calls. The calls are words filed in the database; no cut-off is given here.

Experiments:
[1] = target: T1, Glycogen phosphorylase, muscle form (Oryctolagus cuniculus, UniProt P00489)
T1 sequence (P00489 whole entry): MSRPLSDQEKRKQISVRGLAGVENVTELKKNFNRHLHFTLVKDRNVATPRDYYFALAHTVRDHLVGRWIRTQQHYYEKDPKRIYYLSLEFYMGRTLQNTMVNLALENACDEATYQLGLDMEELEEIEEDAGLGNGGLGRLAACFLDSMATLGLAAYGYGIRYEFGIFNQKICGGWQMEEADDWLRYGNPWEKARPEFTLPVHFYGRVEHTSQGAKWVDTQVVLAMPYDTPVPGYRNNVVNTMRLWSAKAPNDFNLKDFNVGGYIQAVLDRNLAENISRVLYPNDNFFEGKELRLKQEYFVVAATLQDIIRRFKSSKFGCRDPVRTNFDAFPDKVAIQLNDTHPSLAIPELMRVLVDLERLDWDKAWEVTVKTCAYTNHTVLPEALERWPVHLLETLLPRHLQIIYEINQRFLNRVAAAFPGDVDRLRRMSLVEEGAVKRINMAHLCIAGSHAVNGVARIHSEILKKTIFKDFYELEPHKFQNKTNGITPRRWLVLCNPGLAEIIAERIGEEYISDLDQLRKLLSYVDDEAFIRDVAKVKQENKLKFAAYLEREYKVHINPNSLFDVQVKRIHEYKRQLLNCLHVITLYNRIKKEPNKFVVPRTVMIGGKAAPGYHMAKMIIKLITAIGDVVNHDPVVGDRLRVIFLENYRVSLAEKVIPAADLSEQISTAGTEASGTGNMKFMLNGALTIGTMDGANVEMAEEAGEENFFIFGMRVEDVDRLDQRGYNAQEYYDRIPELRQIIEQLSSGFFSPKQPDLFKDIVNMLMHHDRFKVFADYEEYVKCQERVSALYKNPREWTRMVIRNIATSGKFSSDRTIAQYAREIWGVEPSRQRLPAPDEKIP

[2] = target: T1, Glycogen phosphorylase, muscle form; assay: Inhibition of rabbit muscle glycogen phosphorylase b by Lineweaver-Burke plot analysis
Summary of the method: (§1)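 Glycogen phosphorylase b isolated from rabbit skeletal muscle (Fischer–Krebs method with dithiothreitol in place of L-cysteine), recrystallized at least three times. Assayed in glycogen-synthesis direction with α-D-glucose-1-phosphate 2–20 mM, glycogen 1% w/v and AMP 1 mM held constant. Inhibitors were dissolved in DMSO and diluted into 50 mM triethanolamine, 1 mM EDTA, 1 mM DTT, keeping final DMSO below 1%. Activities were analysed as Lineweaver–Burk plots by nonlinear fitting.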

[3] = target: T2, Glycogen phosphorylase, muscle form (Oryctolagus cuniculus) (UniProt P00489); assay: Inhibition of rabbit muscle glycogen phosphorylase b at 625 uM by Lineweaver-Burke plot analysis
T2 sequence (whole entry): T1 sequence (P00489 whole entry)
Summary of the method: as §1

[4] = target: T2, Glycogen phosphorylase, muscle form (Oryctolagus cuniculus); assay: Inhibition of rabbit muscle glycogen phosphorylase b at 312.5 uM by Lineweaver-Burke plot analysis
Summary of the method: as §1

[5] = Solubility in DMSO; type: physicochemical

Ki [1]: 1800 µM
SMILES: N#Cc1ccc(/C(=N\O)N[C@@H]2O[C@H](CO)[C@@H](O)[C@H](O)[C@H]2O)cc1

IC50 [2]: > 10000 µM
SMILES: O=[N+]([O-])c1ccc(/C(=N/O)S[C@@H]2O[C@H](CO)[C@@H](O)[C@H](O)[C@H]2O)cc1

inhibition [3]: inactive
SMILES: OC[C@H]1O[C@@H](S/C(=N\O)c2ccncc2)[C@H](O)[C@@H](O)[C@@H]1O

inhibition [4]: inactive
SMILES: COc1ccc(/C(=N/O)S[C@@H]2O[C@H](CO)[C@@H](O)[C@H](O)[C@H]2O)cc1

IC50 [2]: 700 µM
SMILES: N#Cc1ccc(C2=NO[C@]3(O[C@H](CO)[C@@H](O)[C@H](O)[C@H]3O)S2)cc1

inhibition [3]: inactive
SMILES: N#Cc1ccc(/C(=N/O)S[C@@H]2O[C@H](CO)[C@@H](O)[C@H](O)[C@H]2O)cc1

inhibition [3]: inactive
SMILES: O=[N+]([O-])c1ccc(/C(=N\O)N[C@@H]2O[C@H](CO)[C@@H](O)[C@H](O)[C@H]2O)cc1

solubility [5]: Insoluble
SMILES: OC[C@H]1O[C@@H](S/C(=N\O)c2ccc3ccccc3c2)[C@H](O)[C@@H](O)[C@@H]1O

The next lines start with the compound.

SMILES: COc1ccc(C2=NO[C@]3(O[C@H](CO)[C@@H](O)[C@H](O)[C@H]3O)S2)cc1
Ki [1]: 8.2 µM

SMILES: O=[N+]([O-])c1ccc(C2=NO[C@]3(O[C@H](CO)[C@@H](O)[C@H](O)[C@H]3O)S2)cc1
IC50 [2]: 250 µM

SMILES: OC[C@H]1O[C@]2(ON=C(c3ccc(F)cc3)S2)[C@H](O)[C@@H](O)[C@@H]1O
Ki [1]: 48 µM

SMILES: OC[C@H]1O[C@]2(ON=C(c3ccc(-c4ccccc4)cc3)S2)[C@H](O)[C@@H](O)[C@@H]1O
IC50 [2]: 250 µM

SMILES: OC[C@H]1O[C@@]2(ON=C(c3ccncc3)S2)[C@H](O)[C@@H](O)[C@@H]1O
inhibition [3]: inactive

SMILES: OC[C@H]1O[C@@H](S/C(=N\O)c2ccc(-c3ccccc3)cc2)[C@H](O)[C@@H](O)[C@@H]1O
solubility [5]: Insoluble
